Assay [1] relates to Canis familiaris. The assay is described as follows: Change in mean arterial pressure in anesthetized dogs for a dose of 10 mg/kg. Format: functional, Canis lupus familiaris, Artery. The gist of the method: (§1)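 Dogs anesthetized with sodium pentobarbital (35 mg/kg iv), femoral artery cannulated for pressure, ECG-triggered heart rate, femoral vein for dosing. Rising iv doses were given 90 min apart, and each dose is the full dose, not cumulative. Value is the maximal mean arterial pressure change 10–15 min after each dose, two dogs per compound, ±3 mmHg. Saline served as control.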

In assay [2] the test system is Rattus norvegicus. The assay is described as follows: Percentage fall in systolic blood pressure in spontaneously hypertensive rats after 3 h following 50 mg/kg p.o. Conditions: route oral. Format: functional, Artery. In short, it runs like this:
(§2)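 Male Okamoto-Aoki SHR, trained, in groups of four matched for mean systolic pressure; one group per run received water vehicle. Oral dosing in water (0.1 mL per 10 g) on two consecutive mornings. After the day-2 dose, rats were restrained at 30.0 ± 1.0 °C. Systolic pressure was read by tail cuff (inflated to 300 mmHg, first pulse) at 1–4 h. % fall is versus the untreated control group, by 1-tail t test (p ≤ 0.05).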

Assay [3] concerns Rattus norvegicus. The assay is described as follows: The antihypertensive activity as percentage fall in systolic blood pressure in spontaneously hypertensive rats after a period of 4 hr for a dose of 50 mg/kg po.
Assay [4] addresses T1, Adrenergic receptor alpha-2 (Rattus norvegicus, UniProt P22086+P19328+P22909).
T1 sequence (P22086 whole entry): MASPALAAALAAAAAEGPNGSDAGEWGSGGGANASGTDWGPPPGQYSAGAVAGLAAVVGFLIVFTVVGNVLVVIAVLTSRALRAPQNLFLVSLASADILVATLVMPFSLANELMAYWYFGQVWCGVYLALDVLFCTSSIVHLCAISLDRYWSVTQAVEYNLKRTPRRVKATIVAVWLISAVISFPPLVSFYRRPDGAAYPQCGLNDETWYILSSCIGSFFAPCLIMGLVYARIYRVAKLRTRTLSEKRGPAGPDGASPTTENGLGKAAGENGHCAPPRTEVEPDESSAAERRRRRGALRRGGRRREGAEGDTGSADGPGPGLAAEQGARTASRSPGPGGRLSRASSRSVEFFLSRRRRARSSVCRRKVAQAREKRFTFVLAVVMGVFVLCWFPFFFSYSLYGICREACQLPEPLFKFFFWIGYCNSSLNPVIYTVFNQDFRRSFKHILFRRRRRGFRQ
T1 sequence (P19328 whole entry): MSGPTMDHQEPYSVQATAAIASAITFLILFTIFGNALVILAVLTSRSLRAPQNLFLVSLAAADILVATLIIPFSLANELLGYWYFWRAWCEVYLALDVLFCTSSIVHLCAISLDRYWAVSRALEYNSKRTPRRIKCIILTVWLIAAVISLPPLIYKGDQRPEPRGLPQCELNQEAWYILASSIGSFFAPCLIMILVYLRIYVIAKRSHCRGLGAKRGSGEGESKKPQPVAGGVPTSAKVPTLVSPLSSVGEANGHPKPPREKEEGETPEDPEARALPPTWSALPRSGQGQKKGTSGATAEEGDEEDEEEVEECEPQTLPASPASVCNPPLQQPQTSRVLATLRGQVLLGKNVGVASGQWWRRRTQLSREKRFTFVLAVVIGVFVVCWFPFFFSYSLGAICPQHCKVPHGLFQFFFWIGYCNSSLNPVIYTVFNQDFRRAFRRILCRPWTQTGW
T1 sequence (P22909 whole entry): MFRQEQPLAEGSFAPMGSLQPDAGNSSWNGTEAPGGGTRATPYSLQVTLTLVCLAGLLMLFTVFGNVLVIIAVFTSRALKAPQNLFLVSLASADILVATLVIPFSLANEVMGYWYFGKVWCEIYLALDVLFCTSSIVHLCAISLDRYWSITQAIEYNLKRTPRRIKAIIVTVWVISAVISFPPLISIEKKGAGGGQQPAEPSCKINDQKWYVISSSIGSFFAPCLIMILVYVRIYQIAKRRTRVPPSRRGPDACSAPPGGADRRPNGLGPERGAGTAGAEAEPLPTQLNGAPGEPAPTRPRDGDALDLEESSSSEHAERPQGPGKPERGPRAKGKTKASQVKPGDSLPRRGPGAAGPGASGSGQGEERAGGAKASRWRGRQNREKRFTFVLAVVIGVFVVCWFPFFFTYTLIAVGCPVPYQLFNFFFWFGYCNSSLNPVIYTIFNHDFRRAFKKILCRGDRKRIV
The assay is described as follows: Antagonistic potency of compound for Alpha-2 adrenergic receptor. It is filed as functional.

The test system of assay [5] is Canis familiaris. The experiment in a line: Change in mean arterial pressure in anesthetized dogs for a dose of 0.1 mg/kg. Format: functional, Canis lupus familiaris, Artery. The gist of the method: as §1
Assay [6] has as its system Rattus norvegicus. The assay is described as follows: The antihypertensive activity as percentage fall in systolic blood pressure in spontaneously hypertensive rats after a period of 3 hr for a dose of 50 mg/kg po.
Assay [7] relates to Rattus norvegicus. The experiment in a line: The antihypertensive activity as percentage fall in systolic blood pressure in spontaneously hypertensive rats after a period of 1 hr for a dose of […]. It is filed as functional, Artery. The gist of the method: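 Male Okamoto-Aoki SHR, trained, in groups of four matched for systolic pressure, with a concurrent vehicle control group. Oral dosing on two consecutive mornings, in water as solution or suspension at 0.1 mL/10 g. On day 2 rats were restrained at 30.0 ± 1.0 °C. Tail-cuff systolic pressure, four traces per rat, read at each hour. Per cent fall versus control; 1-tail t test, p ≤ 0.05.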

For assay [8], the system named is Canis familiaris. The experiment in a line: Percent inhibition of the pressor responses to 1 ug/kg iv Epinephrine in pentobarbital-anesthetized dogs for a dose of 1 mg/kg. It is filed as functional. To be noted: Canis lupus familiaris. In short, it runs like this: (§3)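 Pentobarbital-anesthetized dogs (35 mg/kg iv) with femoral arterial pressure recording. Epinephrine (1 μg/kg), norepinephrine (0.75 μg/kg) and phenylephrine (7.5 μg/kg) iv challenges were given about every 10 min before and after rising iv test doses, which were spaced 90 min apart. Value is % inhibition of the pressor response.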

The subject of assay [9] is Rattus norvegicus. The experiment in a line: Percentage fall in systolic blood pressure in spontaneously hypertensive rats after 2 hr following 50 mg/kg p.o. Format: functional, Artery. Conditions: route oral. The gist of the method: as §2
The subject of assay [10] is Canis familiaris. The assay is described as follows: Change in mean arterial pressure in anesthetized dogs for a dose of 1 mg/kg. It is filed as functional, Canis lupus familiaris, Artery. In short, it runs like this: as §1
Assay [11] concerns Canis familiaris. The assay is described as follows: Percent inhibition of the pressor responses to 7.5 ug/kg iv phenylephrine in pentobarbital-anesthetized dogs for a dose of 10 mg/kg. Format: functional. Conditions: Canis lupus familiaris. In short, it runs like this:
as §3

In assay [12] the test system is Canis familiaris. The experiment in a line: Percent inhibition of the pressor responses to 0.75 ug/kg iv norepinephrine in pentobarbital-anesthetized dogs for a dose of 0.316 mg/kg. Format: functional. To be noted: Canis lupus familiaris. The gist of the method:
as §3

The test system of assay [13] is Rattus norvegicus. The experiment in a line: The antihypertensive activity as percentage fall in systolic blood pressure in spontaneously hypertensive rats after a period of 4 hr for a dose of 25 mg/kg po; NS=Not significant. Further details: dose 25 mg/kg. To be noted: Artery. It is filed as functional, organism-based. In short, it runs like this:
as §2

Assay [14] relates to Canis familiaris. The experiment in a line: Percent inhibition of the pressor responses to 0.75 ug/kg iv norepinephrine in pentobarbital-anesthetized dogs for a dose of 1 mg/kg. Format: functional. To be noted: Canis lupus familiaris. The gist of the method: as §3
Assay [15] relates to Canis familiaris. The experiment in a line: Change in mean arterial pressure in anesthetized dogs for a dose of 0.01 mg/kg. It is filed as functional, Canis lupus familiaris, Artery. In short, it runs like this:
as §1

Assay [16] relates to Canis familiaris. The assay is described as follows: Percent inhibition of the pressor responses to 0.75 ug/kg iv norepinephrine in pentobarbital-anesthetized dogs for a dose of 3.16 mg/kg. It is filed as functional. To be noted: Canis lupus familiaris. The gist of the method:
as §3

Calls of active or inactive are those of the source. No cut-off for these calls is given here.

For orientation: pA2 means the negative logarithm of the molar antagonist concentration that doubles the agonist concentration needed for the same response. One may read the inhibition in vivo as the drop in the measured response relative to a control, in per cent. The low end stands for a response near the control, the high end for a response far below the control.

With `O=C1NCC2(CCN(CCc3c[nH]c4ccccc34)CC2)O1`, the MAP with Canis familiaris [1] is recorded as -6 mmHg; with Canis familiaris [5], -2 mmHg; with Canis familiaris [10] it was -11 mmHg. Also, the “Decrease in blood pressure” value in the assay on Rattus norvegicus [2] is listed as 7%; with Rattus norvegicus [3], 11%; with Rattus norvegicus [6], 8%; in the assay with Rattus norvegicus [7] it was 14%; with Rattus norvegicus [9], 10%. In assay [4], the pA2 is below 5. The compound further yielded an inhibition in vivo at 1 mg/kg in the assay on Canis familiaris [8] above 100%. The inhibition in vivo at 10 mg/kg in the assay with Canis familiaris [11] turned out to be 100%.

With `CN1CC2(CCN(CC(O)C3COc4ccccc4O3)CC2)OC1=O` (configuration not stated), in the assay with Canis familiaris [12], the inhibition in vivo at 0.316 mg/kg was found to be 41%. For the same compound, the figures for the “Decrease in blood pressure” value with Rattus norvegicus [2] and in the assay on Rattus norvegicus [9] were 14% and 31%, respectively. Further, the pA2 in [4] was 6.4. In addition, in the assay with Rattus norvegicus [13], the “Decrease in blood pressure” value is “inactive”. In addition, the inhibition in vivo at 1 mg/kg was 60% in the assay with Canis familiaris [14] and above 100% with Canis familiaris [8]. Further, the MAP is 4 mmHg in the assay with Canis familiaris [5], 4 mmHg in the assay on Canis familiaris [15] and -13 mmHg in the assay on Canis familiaris [10]. Besides, 3.16 mg/kg produced 69% inhibition in vivo with Canis familiaris [16].

Values taken from ChEMBL document CHEMBL1121744, “Synthesis and antihypertensive activity of a series of 8-substituted 1-oxa-3,8-diazaspiro[4.5]decan-2-ones” (J Med Chem, 1981).
